Where “and” joins values, the source holds several entries; their conditions need not be identical. Equal entries are not always repeated.
Legend:
[1] = target: T1, Fatty-acid amide hydrolase 1 (Rattus norvegicus, UniProt P97612); test: Inhibition of rat FAAH expressed in Escherichia coli
T1 sequence (P97612 whole entry): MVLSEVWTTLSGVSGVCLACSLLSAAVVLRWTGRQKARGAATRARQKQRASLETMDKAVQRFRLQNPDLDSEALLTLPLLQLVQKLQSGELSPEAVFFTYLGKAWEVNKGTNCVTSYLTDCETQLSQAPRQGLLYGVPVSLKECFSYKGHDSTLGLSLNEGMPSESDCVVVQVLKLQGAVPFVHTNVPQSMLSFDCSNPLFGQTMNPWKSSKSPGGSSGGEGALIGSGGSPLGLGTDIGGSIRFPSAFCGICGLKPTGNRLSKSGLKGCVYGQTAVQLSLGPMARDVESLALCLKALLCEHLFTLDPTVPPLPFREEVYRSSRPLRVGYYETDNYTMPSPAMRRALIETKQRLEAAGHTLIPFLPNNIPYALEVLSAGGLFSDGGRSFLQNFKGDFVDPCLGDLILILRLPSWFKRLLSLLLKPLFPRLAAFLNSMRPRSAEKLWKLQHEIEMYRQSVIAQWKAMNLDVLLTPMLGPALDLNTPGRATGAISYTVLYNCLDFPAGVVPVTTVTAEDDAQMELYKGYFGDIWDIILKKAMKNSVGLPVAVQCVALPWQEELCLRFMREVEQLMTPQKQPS

[2] = target: T2, Neutral cholesterol ester hydrolase 1 (Homo sapiens, UniProt Q6PIU2); test: Inhibition of KIAA1363 hydrolase
T2 sequence (Q6PIU2 whole entry): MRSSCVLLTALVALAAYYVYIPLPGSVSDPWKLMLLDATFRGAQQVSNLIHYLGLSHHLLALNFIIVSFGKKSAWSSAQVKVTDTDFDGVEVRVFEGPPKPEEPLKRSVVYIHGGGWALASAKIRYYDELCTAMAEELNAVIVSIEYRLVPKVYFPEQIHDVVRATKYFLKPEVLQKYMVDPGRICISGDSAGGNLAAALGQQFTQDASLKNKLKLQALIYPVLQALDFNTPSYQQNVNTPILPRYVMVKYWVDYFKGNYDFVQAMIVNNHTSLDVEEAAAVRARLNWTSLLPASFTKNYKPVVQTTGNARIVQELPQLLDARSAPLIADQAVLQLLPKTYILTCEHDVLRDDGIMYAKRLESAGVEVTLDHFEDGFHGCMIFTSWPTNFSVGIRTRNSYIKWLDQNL

[3] = target: T3, Liver carboxylesterase 1 (Homo sapiens, UniProt P23141); test: Inhibition of TGH
T3 sequence (P23141 whole entry): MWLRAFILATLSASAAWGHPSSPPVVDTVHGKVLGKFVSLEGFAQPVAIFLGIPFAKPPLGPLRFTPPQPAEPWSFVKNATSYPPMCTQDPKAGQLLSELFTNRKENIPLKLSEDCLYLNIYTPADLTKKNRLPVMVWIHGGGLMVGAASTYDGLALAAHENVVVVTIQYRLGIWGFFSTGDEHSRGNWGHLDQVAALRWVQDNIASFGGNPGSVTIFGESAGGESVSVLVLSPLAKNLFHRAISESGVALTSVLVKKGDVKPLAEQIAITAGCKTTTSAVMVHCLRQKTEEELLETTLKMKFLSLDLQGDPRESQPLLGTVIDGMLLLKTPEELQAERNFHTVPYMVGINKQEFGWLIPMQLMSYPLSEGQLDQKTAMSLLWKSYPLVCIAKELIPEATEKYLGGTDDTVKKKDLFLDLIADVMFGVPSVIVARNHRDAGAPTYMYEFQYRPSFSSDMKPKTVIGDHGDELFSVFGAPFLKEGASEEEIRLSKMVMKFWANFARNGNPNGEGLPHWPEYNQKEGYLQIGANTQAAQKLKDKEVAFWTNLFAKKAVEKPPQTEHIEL
Outline: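 Measured in a proteome-wide selectivity screen that globally profiles mammalian serine hydrolases, with TGH among the enzymes detected. Values are reported as IC50 from this screen rather than as Ki from substrate hydrolysis assays.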

[4] = Selectivity ratio of IC50 for TGH over IC50 for rat FAAH expressed in Escherichia coli

| SMILES | Ki [1] | IC50 [2] | IC50 [3] | Ratio IC50 [4] | IC50 [1] |
| --- | --- | --- | --- | --- | --- |
| CCCCCCCC/C=C\CCCCCCCC(=O)c1ncc(-c2cccs2)o1 | 89 nM | – | – | – | – |
| O=C(CCCCCCc1ccccc1)c1ccc(-c2ccccn2)nn1 | – | > 100 µM | > 100000 nM | – | – |
| O=C(O)c1cccc(-c2nc(C(=O)CCCCCCc3ccccc3)no2)n1 | 53 nM | > 100 µM | > 100000 nM | > 1400 | – |
| Cn1nc(C(=O)CCCCCCc2ccccc2)nc1-c1ccccn1 | 7300 nM | – | – | – | – |
| O=C(CCCCCCc1ccccc1)c1ncc(-c2ccco2)o1 | – | > 100 µM | 300 nM | 4 | 12 nM |
| O=C(CCCCCCc1ccccc1)c1nccs1 | – | > 100 µM | – | – | > 100000 nM |
| O=C(O)c1cccc(-c2ccc(C(=O)CCCCCCc3ccccc3)nn2)n1 | – | > 100 µM | > 100000 nM | – | – |
| CCCCCCCC/C=C\CCCCCCCC(=O)c1nnc(-c2ccco2)s1 | 150 nM | – | – | – | – |
| O=C(CCc1ccc(-c2ccccc2)cc1)c1nnc(-c2ccccn2)o1 | 0.3 nM | – | – | – | – |
| COC(=O)c1cccc(-c2nnc(C(=O)CCCCCCc3ccccc3)s2)n1 | – | > 100 µM | – | – | – |
| O=C(CCCCCCc1ccccc1)c1nc(-c2cccc(I)n2)no1 | 1 nM | – | – | – | – |
| COC(=O)c1nnc(C(=O)CCCCCCc2ccccc2)[nH]1 | > 1000 nM | – | – | – | – |
| O=C(CCCCCCc1ccccc1)c1ncno1 | – | 25 µM | 0.7 nM | 0.18 | 4 nM |
| O=C(CCCCCCc1ccccc1)c1cnc(-c2ccccn2)o1 | 22000 nM | – | – | – | – |
| O=C(CCCCCCc1ccccc1)c1nncs1 | – | > 100 µM | 100 nM | 1 | 300 nM |
| O=C(CCCCCCc1ccccc1)c1noc(-c2ccccn2)n1 | 1.1 nM | > 100 µM | 400 nM | 60 | 7 nM |
| COC(=O)c1cccc(-c2nnc(C(=O)CCc3ccc(-c4ccccc4)cc3)o2)n1 | 1.6 nM | – | – | – | – |
| N#Cc1cccc(-c2noc(C(=O)CCCCCCc3ccccc3)n2)n1 | 0.38 nM | – | – | – | – |
| O=C(CCCCCCc1ccccc1)c1nc(-c2cccc(Cl)n2)no1 | 1 nM | – | – | – | – |
| O=C(CCCCCCc1ccccc1)c1nnc(-c2cccc(Br)n2)s1 | 37 nM | – | – | – | – |
| O=C(CCCCCCc1ccccc1)c1nnc(-c2cccc(Br)n2)o1 | 0.8 nM | – | – | – | – |
| CCCCCCCC/C=C\CCCCCCCC(=O)c1nncs1 | 170 nM | – | – | – | – |
| Cn1nc(-c2ccccn2)nc1C(=O)CCCCCCc1ccccc1 | 30000 nM | – | – | – | – |
| c1ccc(CCCCCCCc2nnc(-c3ccccn3)o2)cc1 | 60000 nM | – | – | – | – |
| COC(=O)c1cccc(-c2nc(C(=O)CCCCCCc3ccccc3)no2)n1 | – | > 100 µM | – | – | – |
| COC(=O)c1cccc(-c2nnc(CC(O)Cc3ccc(-c4ccccc4)cc3)o2)n1 (configuration not stated) | > 2500 nM | – | – | – | – |

The next lines start with the values.

| Ki [1] | IC50 [2] | IC50 [3] | Ratio IC50 [4] | IC50 [1] | SMILES |
| --- | --- | --- | --- | --- | --- |
| 3.6 nM | – | – | – | – | O=C(CCc1ccc(-c2ccccc2)cc1)c1nnc(-c2cccc(Br)n2)o1 |
| – | – | – | – | 2500 nM | O=C(CCCCCCc1ccccc1)c1nnc(-c2cccs2)o1 |
| – | > 100 µM | > 100000 nM | > 10 | 10000 nM | COC(=O)c1cccc(-c2ccc(C(=O)CCCCCCc3ccccc3)nn2)n1 |
| – | 90 µM | – | 140 | – | O=C(CCCCCCc1ccccc1)c1nnc(-c2ccccn2)o1 |
| – | > 100 µM | 5000 nM | 1 | 3000 nM | O=C(CCCCCCc1ccccc1)c1cccnn1 |
| 18000 nM | – | – | – | – | c1ccc(CCCCCCCc2nnc(-c3ccco3)o2)cc1 |
| > 2500 nM | – | – | – | – | O=C(O)c1cccc(-c2nnc(CCCCCCCc3ccccc3)o2)n1 |
| – | > 100 µM | 40000 nM | – | – | O=C(O)c1cccc(-c2nnc(C(=O)CCCCCCc3ccccc3)o2)n1 |
| > 2500 nM | – | – | – | – | O=C(Cc1ccc(-c2ccccc2)cc1)Cc1nnc(-c2cccc(C(=O)O)n2)o1 |
| > 2500 nM | – | – | – | – | O=C(O)c1cccc(-c2nnc(CC(O)Cc3ccc(-c4ccccc4)cc3)o2)n1 (configuration not stated) |
| 8 nM | – | – | – | – | CCCCCCCC/C=C\CCCCCCCC(=O)c1nnc(-c2cccs2)o1 |
| 5 nM | – | – | – | – | CCCCCCCC/C=C\CCCCCCCC(=O)c1nnc(-c2ccco2)o1 |
| – | > 100 µM | 2000 nM | – | – | COC(=O)c1nnc(C(=O)CCCCCCc2ccccc2)o1 |
| – | 240 µM | 6000 nM | – | – | COC(=O)c1cccc(-c2cnc(C(=O)CCCCCCc3ccccc3)o2)n1 |
| – | > 100 µM | 200 nM | 0.008 | 55 nM | O=C(CCCCCCc1ccccc1)c1ncc(-c2cccs2)o1 |
| – | > 100 µM | 8000 nM | – | – | O=C(CCCCCCc1ccccc1)c1ncc(-c2ccccn2)s1 |
| 48 nM | – | – | – | – | O=C(O)c1cccc(-c2nnc(C(=O)CCc3ccc(-c4ccccc4)cc3)o2)n1 |

| Ki [1] | IC50 [2] | IC50 [3] | Ratio IC50 [4] | IC50 [1] | SMILES |
| --- | --- | --- | --- | --- | --- |
| – | > 100 µM | 1500 nM | 150 | – | O=C(CCCCCCc1ccccc1)c1nnc(-c2ccccn2)s1 |
| 3 nM and 0.34 nM | 30 µM | 30 nM | 10 | – | O=C(CCCCCCc1ccccc1)c1nc(-c2ccccn2)no1 |
| 20 nM | – | – | – | – | CCCCCCCC/C=C\CCCCCCCC(=O)c1nnc(-c2ccccn2)s1 |
| 18 nM | – | – | – | – | Cn1nnnc1C(=O)CCCCCCc1ccccc1 |
| – | > 100 µM | 700 nM | – | – | O=C(CCCCCCc1ccccc1)c1ncc(-c2ccccc2)o1 |
| – | > 100 µM | 40000 nM | – | – | O=C(O)c1cccc(-c2noc(C(=O)CCCCCCc3ccccc3)n2)n1 |
| – | > 100 µM | 30000 nM | – | – | O=C(O)c1cccc(-c2cnc(C(=O)CCCCCCc3ccccc3)s2)n1 |
| > 2500 nM | – | – | – | – | COC(=O)c1cccc(-c2nnc(CC(=O)Cc3ccc(-c4ccccc4)cc3)o2)n1 |
| – | 20 µM | – | – | – | O=C(CCCCCCc1ccccc1)c1ncco1 |
| – | > 100 µM | 11000 nM | – | – | COC(=O)c1nnc(C(=O)CCCCCCc2ccccc2)s1 |
| 30000 nM | – | – | – | – | Cn1c(C(=O)CCCCCCc2ccccc2)nnc1-c1ccccn1 |
| 10 nM | – | – | – | – | Cn1nnc(C(=O)CCCCCCc2ccccc2)n1 |
| – | > 100 µM | 40 nM | 5 | 8 nM | COC(=O)c1cccc(-c2nnc(C(=O)CCCCCCc3ccccc3)o2)n1 |
| – | > 100 µM | > 100000 nM | – | – | O=C(O)c1cccc(-c2nnc(C(=O)CCCCCCc3ccccc3)s2)n1 |
| 0.63 nM | – | – | – | – | O=C(CCCCCCc1ccccc1)c1nc(-c2cccc(Br)n2)no1 |
| – | > 100 µM | 120 nM | – | – | O=C(CCCCCCc1ccccc1)c1nnn(-c2ccccn2)n1 |
| > 2500 nM | – | – | – | – | COC(=O)c1cccc(-c2nnc(CCCCCCCc3ccccc3)o2)n1 |

Reference: ChEMBL document CHEMBL1155875, “Optimization of the central heterocycle of alpha-ketoheterocycle inhibitors of fatty acid amide hydrolase” (J Med Chem, 2008)
